Experiment [1] in a line: inhibitors of TNFa-induced NFkB p65 translocation, primary screen, imaging, HUVEC, MLSMR starter and 10KST1 sets (AID 438;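 active = inhibition above 20% together with a positive visual image hit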;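 note: compound added about 3h40 before a 20 min TNFalpha stimulation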;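 for inhibition: signal is the nuclear over cytoplasmic p65 intensity ratio per well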). Conditions: HUVEC TNFa-induced p65 nuclear translocation; cell count: measured here: nuclei count (cytotoxicity indicator), at 2.08 µM; inhibition: at 2 µM, stronger effect = higher value, 0% TNFa-plus-vehicle, 100% no-TNFa wells.
The nature of experiment [2]: inhibitors of E-selectin induction by TNFa, primary screen, imaging, HUVEC, immunofluorescence, MLSMR starter and 10KST1 sets (AID 487;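 active = visually confirmed hit in the image check and inhibition above 20%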;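 for inhibition: signal is fraction of cell area covered by stained E-selectin grains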;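 for nuclei count: 100% = median nuclei count of all wells on the same plate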). Conditions: HUVEC TNFalpha-induced E-selectin immunofluorescence imaging, at 2 µM; inhibition: stronger effect = higher value; nuclei count: measured here: cell number, toxicity.
The nature of experiment [3]: DUSP6 inhibitors restoring Erk phosphorylation by chemical complementation, primary imaging in DUSP6-transfected HeLa (AID 609;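 active = compounds giving at least 50% inhibition in the cell-based MKP-3 phosphatase rescue imaging test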;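 for inhibition: phospho-Erk level distribution per well compared with pooled transfected vehicle control wells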). The conditions noted are these: HeLa MKP-3 transfected, phospho-Erk imaging KS statistic, at 10 µM, cells stimulated with TPA for 15 min.
For experiment [4], the target named is Dual specificity protein phosphatase 6 (Homo sapiens) (UniProt Q16828). The experiment is described as above. Conditions: HeLa MKP-3 transfected, phospho-Erk imaging KS statistic; at 10 µM; stronger effect = higher value; cells stimulated with TPA for 15 min.
Sequence of Dual specificity protein phosphatase 6 (Homo sapiens) (Q16828 whole entry, looked up): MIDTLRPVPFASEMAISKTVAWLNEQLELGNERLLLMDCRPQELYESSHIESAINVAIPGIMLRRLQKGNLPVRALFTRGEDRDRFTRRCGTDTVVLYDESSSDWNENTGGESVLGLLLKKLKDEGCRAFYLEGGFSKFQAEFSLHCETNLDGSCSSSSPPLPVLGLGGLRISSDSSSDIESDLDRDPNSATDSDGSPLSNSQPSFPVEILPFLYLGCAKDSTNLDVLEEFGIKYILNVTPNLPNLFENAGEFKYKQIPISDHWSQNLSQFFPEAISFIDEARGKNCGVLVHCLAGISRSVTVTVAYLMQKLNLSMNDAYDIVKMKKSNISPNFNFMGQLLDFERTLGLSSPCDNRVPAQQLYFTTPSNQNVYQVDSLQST
For experiment [5], the target named is Voltage-gated potassium channel subunit beta-2 (Rattus norvegicus) (UniProt P62483). Kind of experiment: KvBeta enzyme negative modulators, primary screen, biochemical, NADPH fluorescence (AID 622;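 active = fluorescence slope higher than the sample average by over 3 SD, cut at about -0.22 in these data, passing the limit was not always enough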;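 note: slope of raw intensity against log time taken from 70 to 1610 s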). The conditions noted are these: recombinant KvBeta, 4-cyanobenzaldehyde reduction, at 10 µM, stronger effect = higher value.
Sequence of Voltage-gated potassium channel subunit beta-2 (Rattus norvegicus) (P62483 whole entry, looked up): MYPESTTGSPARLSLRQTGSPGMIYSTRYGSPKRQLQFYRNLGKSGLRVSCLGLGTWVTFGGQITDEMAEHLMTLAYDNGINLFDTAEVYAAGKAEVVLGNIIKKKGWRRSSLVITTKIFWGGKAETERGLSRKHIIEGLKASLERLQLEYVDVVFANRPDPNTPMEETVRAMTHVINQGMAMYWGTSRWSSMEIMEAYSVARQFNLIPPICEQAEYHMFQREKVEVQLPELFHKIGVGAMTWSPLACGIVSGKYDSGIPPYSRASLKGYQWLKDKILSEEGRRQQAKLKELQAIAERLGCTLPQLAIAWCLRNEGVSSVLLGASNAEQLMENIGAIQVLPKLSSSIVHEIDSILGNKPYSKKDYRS
Experiment [6] has the same target. Kind of experiment: KvBeta positive modulators, primary screen, biochemical, NADPH fluorescence (AID 623).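 Note: fluorescence intensity change per second fitted from 20 to 320 s.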 The conditions noted are these: Recombinant KvBeta, NADPH fluorescence decrease slope, 10 min; at 10 µM; stronger effect = lower value.
The target in experiment [7] is Muscarinic acetylcholine receptor M4 (Homo sapiens) (UniProt P08173). Kind of experiment: compounds altering M4/GIRK thallium flux, either direction, primary screen, M4 allosteric agonist project, cell-based, HEK293 M4/GIRK, BTC-AM (AID 625;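 active = fluorescence slope after compound addition differing from the mean of all tested samples at 99.7% confidence, mostly higher but some lower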;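 note: thallium influx through GIRK channels coupled to M4 in HEK293 cells with BTC-AM dye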). The conditions noted are these: at 10 µM, actives lie on both sides. In a few lines:
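Material: HEK293 cells with M4 receptor and GIRK channels; Times: cells overnight at 37 °C, BTC-AM loading 1 h, reads 2 min total; Technique: kinetic BTC-AM fluorescence sampled at 1 Hz, 10 s pre-addition baseline; Read-out basis: slope over 15–24 s of trace normalized to starting intensity; Controls: carbachol positive, DMSO negative.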

Experiment [8] in a line: inhibitors of larval lipid processing in zebrafish, primary screen, whole organism, PED6 fluorescence, gall bladder and intestine (AID 686;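 active = a full or partial loss of lipid-probe fluorescence in the fish gall bladder, intestine or both, judged by eye; inactive = no fluorescence loss, or compound toxic to the fish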;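 note: larvae 5 to 7 days old with five fish per well; signal comes from phospholipase A2 cleavage of quenched PED6 carried via bile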). The conditions noted are these: Zebrafish larvae PED6 lipid processing, fluorescence scoring; screened at 20 µM (by protocol). In a few lines: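 Incubation: overnight exposure of larvae to compound plus PED6 / Test system: live zebrafish larvae aged 5-7 days, whole organism / Amount: 5 larvae per well / Read-out basis: visual per-well fluorescence inhibition score / Signal: visual fluorescence microscopy scoring of gall bladder, gut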

Experiment [9] in a line: inhibitors of Chlamydomonas gravitaxis, primary screen, whole organism, Chlamydomonas reinhardtii, WT vs cilia-less mutant, absorbance, 96-well (AID 463189;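 active = inhibition at or above 50% relative to wild type and mutant plate controls; inactive = inhibition below 50%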;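 note: 0% = wild type cc124 cells in DMSO and 100% = ciliumless bld1 mutant cells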). Conditions: OD600 absorbance, 2 days, at 10 µM, stronger effect = higher value.
The mark [10] stands for this setting: measured here: cell density z-score.
[11] abbreviates: measured here: nuclear c-Myc green intensity z-score.
[12] abbreviates: measured here: nuclear pErk red intensity z-score, stronger effect = higher value.

Activity calls are given as the source filed them.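 Rule for the calls, unless noted: active = NADPH fluorescence slope more negative than the mean of all samples by about 3 SD, 99.7% confidence; inactive = the rest.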

What is called inhibition is the relative decrease from the control value, in per cent.

Sequence of Muscarinic acetylcholine receptor M4 (Homo sapiens) (P08173 whole entry, looked up): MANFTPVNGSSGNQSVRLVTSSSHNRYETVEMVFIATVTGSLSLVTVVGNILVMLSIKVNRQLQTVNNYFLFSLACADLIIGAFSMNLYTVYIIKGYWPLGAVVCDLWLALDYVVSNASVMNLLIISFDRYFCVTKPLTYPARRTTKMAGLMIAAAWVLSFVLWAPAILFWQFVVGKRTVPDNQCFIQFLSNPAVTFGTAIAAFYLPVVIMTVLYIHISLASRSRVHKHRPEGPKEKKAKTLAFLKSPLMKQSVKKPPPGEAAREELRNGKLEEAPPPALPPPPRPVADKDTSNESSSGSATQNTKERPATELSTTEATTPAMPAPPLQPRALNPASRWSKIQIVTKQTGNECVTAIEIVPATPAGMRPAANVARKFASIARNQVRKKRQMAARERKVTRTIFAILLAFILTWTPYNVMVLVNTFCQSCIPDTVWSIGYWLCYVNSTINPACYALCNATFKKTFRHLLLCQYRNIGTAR

Regarding `C=CCOc1ccc(C2/C(=C(\O)c3ccc(F)cc3)C(=O)C(=O)N2CCCN(C)C)cc1` (centres undefined), in [1], the cell count worked out at 672. Further, the inhibition in experiment [1] is -13.7% (inactive); in [2], -142% (inactive); in experiment [4] it was 4.25% (inactive); in [9] it was 14.7% (inactive). Moreover, the nuclei count in experiment [2] stood at 172%. Further, the results for the z-score in experiment [3] (setting [10]), in experiment [3] (setting [11]) and in [3] (setting [12]) were 1.58, 1.06 and -0.378, respectively. The fluorescence slope in experiment [5] was -0.451 (inactive); in experiment [7], 0.00492 (inactive). The NADPH fluorescence slope in experiment [6] was -4.3e-05 (inactive). In addition, in experiment [8], the compound was called inactive.

In the case of `CCN(CC)CCCN1C(=O)C(=O)/C(=C(/O)c2ccc(OC)cc2)C1c1ccco1` (centres undefined), the cell count in experiment [1] came out at 651. Besides, the inhibition in [1] was -11.9% (inactive); in experiment [2] it was 43.5% (inactive); in [4], -0.233% (inactive); in experiment [9] it was -7.38% (inactive). Moreover, in [2], the nuclei count stood at 185%. Moreover, the z-score stood at 0.516 in [3] (setting [10]), 0.587 in experiment [3] (setting [11]) and 0.462 in experiment [3] (setting [12]). Besides, the fluorescence slope in experiment [5] is -0.471 (inactive); in experiment [7], 0.0055 (inactive). Besides, the NADPH fluorescence slope in [6] was -0.000107 (inactive). Moreover, the outcome in [8] was inactive.

As for `COC(=O)CSc1nc(-c2cccs2)ccc1C#N`, in experiment [1], the cell count was determined as 646. For the same compound, the inhibition in [1] was 1.5% (inactive); in experiment [2], -18.4% (inactive); in [4] it was 2.92% (inactive); in experiment [9], -2.12% (inactive). Besides, in experiment [2], the nuclei count stood at 154%. Further, the z-score in [3] (setting [10]) is 0.598; in [3] (setting [11]), -1.62; in experiment [3] (setting [12]) it was -0.658. The fluorescence slope in experiment [5] was -0.456 (inactive); in [7] it was 0.00605 (inactive). For the same compound, the NADPH fluorescence slope in experiment [6] is -4.2e-05 (inactive). For the same compound, the result in [8] was inactive.

With `CCOC(=O)/C=c1\s/c(=C(\C#N)C(=O)OCC)n(-c2ccccc2)c1=O`, the cell count in [1] was 653. The inhibition is -4.6% (inactive) in experiment [1], -12% (inactive) in experiment [2], 1.42% (inactive) in [4] and -7.74% (inactive) in [9]. Also, the nuclei count in experiment [2] turned out to be 151%. For the same compound, the z-score is -0.465 in experiment [3] (setting [10]), -0.678 in experiment [3] (setting [11]) and -0.157 in [3] (setting [12]). Moreover, the fluorescence slope in experiment [5] is -0.359 (inactive); in experiment [7], 0.00573 (inactive). The NADPH fluorescence slope in experiment [6] is -6.6e-07 (inactive). Moreover, the compound was called inactive in experiment [8].

As to `COCCCn1c(C)nc2c(c1=O)c1nc3ccccc3nc1n2CCc1ccccc1`, the cell count in experiment [1] was 709. Moreover, the inhibition was 4.3% (inactive) in [1], 18.7% (inactive) in experiment [2], -9.53% (inactive) in experiment [4] and 8.3% (inactive) in experiment [9]. Further, the nuclei count in experiment [2] was 162%. Further, the values for the z-score in experiment [3] (setting [10]), in [3] (setting [11]) and in [3] (setting [12]) were -0.739, -0.364 and -0.291, respectively. Also, the fluorescence slope in experiment [5] is -0.341 (inactive); in experiment [7] it was 0.00467 (inactive). The NADPH fluorescence slope in experiment [6] was -5.1e-05 (inactive). Moreover, the result in experiment [8] was inactive.

As to `CCNC(=O)c1cc2c(=O)n3cccc(C)c3nc2n(CCc2ccccc2)c1=N`, the cell count in experiment [1] stood at 643. For the same compound, the inhibition in [1] was 8.2% (inactive); in [2], -7.9% (inactive); in experiment [4], 14.7% (inactive); in [9], 70.9% (active). Besides, the nuclei count in experiment [2] was found to be 106%. Moreover, the results for the z-score in experiment [3] (setting [10]), in experiment [3] (setting [11]) and in experiment [3] (setting [12]) were -0.692, 0.0237 and -0.676, respectively. The fluorescence slope in experiment [5] is -0.0428 (inactive); in experiment [7] it was 0.00034 (inactive). For the same compound, the NADPH fluorescence slope in experiment [6] was -1.8e-05 (inactive). Besides, the outcome in experiment [8] was “active; no signal in intestine only”.

Consider `CC(=O)c1cccc(N=C2NC(=O)C(CO)(CO)S2)c1`, for which, in experiment [1], the cell count was determined as 634. For the same compound, the inhibition was 1.6% (inactive) in experiment [1], -12.3% (inactive) in experiment [2], -2.09% (inactive) in experiment [4] and -10% (inactive) in experiment [9]. In [2], this compound showed a nuclei count of 118%. In addition, the z-score was -2.29 in [3] (setting [10]), 1.22 in experiment [3] (setting [11]) and 0.157 in experiment [3] (setting [12]). The values for the fluorescence slope in [5] and in [7] were -0.441 (inactive) and 0.00557 (inactive), respectively. In addition, the NADPH fluorescence slope in experiment [6] is -4.4e-05 (inactive). Moreover, in experiment [8], the compound was classed as inactive.

For the compound `COC(=O)CSCC(=O)Nc1cc2c(cc1C(C)=O)OCO2`, the cell count in experiment [1] stood at 333. The inhibition in experiment [1] is -6.3% (inactive); in experiment [2], -95.3% (inactive); in [4], -4.78% (inactive); in experiment [9], 22.6% (inactive). The nuclei count in [2] was found to be 76.4%. For the same compound, the z-score in [3] (setting [10]) is 0.0556; in experiment [3] (setting [11]), -1.11; in [3] (setting [12]), 1.67. For the same compound, the figures for the fluorescence slope in experiment [5] and in experiment [7] were -0.452 (inactive) and 0.00475 (inactive), respectively. Moreover, the NADPH fluorescence slope in [6] was 1.5e-05 (inactive). Moreover, the result in [8] was inactive.

Turning to `CCCCN(CCCC)C(=O)CSc1nnc2n(C)c(=O)c3c4c(sc3n12)CCCC4`, the cell count in [1] is 496. For the same compound, the inhibition in experiment [1] is -18.2% (inactive); in experiment [2], -94.2% (inactive); in experiment [4], 7.93% (inactive); in [9], 84% (active). The same compound gave a nuclei count in experiment [2] of 142%. Moreover, the z-score was 2.28 in experiment [3] (setting [10]), -1.51 in experiment [3] (setting [11]) and -0.0585 in experiment [3] (setting [12]). Further, the fluorescence slope in experiment [5] is -0.463 (inactive); in experiment [7] it was 0.00616 (inactive). Moreover, in experiment [6], the NADPH fluorescence slope was -4.6e-05 (inactive). The outcome in [8] was inactive.

Turning to `N#Cc1nc(COc2ccccc2Cl)oc1NCc1ccc(F)cc1`, the cell count in [1] was 432. In addition, the inhibition in [1] is -1.7% (inactive); in experiment [2] it was -89.3% (inactive); in experiment [4], 2.71% (inactive); in experiment [9] it was -1.44% (inactive). In experiment [2], this compound returned a nuclei count of 182%. The z-score was -1.38 in experiment [3] (setting [10]), 0.104 in experiment [3] (setting [11]) and 0.625 in [3] (setting [12]). For the same compound, the fluorescence slope in experiment [5] was -0.373 (inactive); in experiment [7] it was 0.00509 (inactive). For the same compound, the NADPH fluorescence slope in [6] was -3.8e-05 (inactive). In addition, in experiment [8], the outcome was inactive.

For `CCCCOC(=O)c1[nH]c(C)c(C(=O)OC)c1C`, the cell count in [1] is 604. In addition, the inhibition in [1] was -7.5% (inactive); in experiment [2], 50.3% (inactive); in [4], 37% (inactive); in experiment [9] it was 90.5% (active). In [2], this compound returned a nuclei count of 98.7%. Further, the values for the z-score in experiment [3] (setting [10]), in experiment [3] (setting [11]) and in experiment [3] (setting [12]) were 0.82, -1.07 and -0.474, respectively. The fluorescence slope in experiment [5] is -0.481 (inactive); in [7], 0.00588 (inactive). For the same compound, the NADPH fluorescence slope in experiment [6] is -1.9e-05 (inactive). Moreover, the compound was called inactive in [8].

On to `Cc1nn2cnc3sc4c(c3c2nc1=O)CCCC4`, for which, in [1], the cell count came out at 535. The inhibition in experiment [1] was -9.5% (inactive); in experiment [2], -186% (inactive); in [4] it was 13.9% (inactive); in experiment [9] it was 19.9% (inactive). Moreover, the nuclei count in [2] worked out at 145%. The values for the z-score in experiment [3] (setting [10]), in [3] (setting [11]) and in [3] (setting [12]) were 0.522, -0.702 and -1.01, respectively. Further, the values for the fluorescence slope in experiment [5] and in experiment [7] were -0.364 (inactive) and 0.00519 (inactive), respectively. Moreover, the NADPH fluorescence slope in experiment [6] was -2.5e-05 (inactive). In addition, the outcome in experiment [8] was inactive.

As for `COC(=O)NC(Nc1sc2c(c1C(N)=O)CCCC2)(C(=O)OC)C(F)(F)F` (centres undefined), the cell count in experiment [1] came out at 713. The inhibition in experiment [1] was 11.7% (inactive); in experiment [2], -59.3% (inactive); in experiment [4], -11.4% (inactive); in experiment [9] it was -3.75% (inactive). In experiment [2], the nuclei count turned out to be 147%. In addition, the z-score in [3] (setting [10]) is 0.143; in experiment [3] (setting [11]), -0.0847; in experiment [3] (setting [12]) it was -0.638. The fluorescence slope was -0.431 (inactive) in experiment [5] and 0.00518 (inactive) in experiment [7]. For the same compound, in experiment [6], the NADPH fluorescence slope is -7.5e-05 (inactive). Also, in experiment [8], the call was inactive.

The record behind these values is PubChem BioAssay.
